{"source": "paper PMC2907921", "about": "(Cancer cell, 2010)", "key": {"RXRα LBD": {"target": "T1, RXRα LBD (Homo sapiens, UniProt P19793)", "T1 sequence (P19793 227-458 limits assumed)": "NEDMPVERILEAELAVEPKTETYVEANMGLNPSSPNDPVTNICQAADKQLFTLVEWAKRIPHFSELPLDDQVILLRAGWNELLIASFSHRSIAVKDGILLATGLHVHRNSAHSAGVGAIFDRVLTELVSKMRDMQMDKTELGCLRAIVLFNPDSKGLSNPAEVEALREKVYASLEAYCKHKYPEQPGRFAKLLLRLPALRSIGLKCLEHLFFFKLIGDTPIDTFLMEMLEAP", "assay": "Competition ligand-binding assay with [3H]9-cis-RA", "details": "Sulindac analogs", "procedure,_shortened": "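Competitive binding: RXR ligand-binding domain incubated with [3H]-9-cis-RA, with or without unlabeled 9-cis-RA or test compound. Bound radioligand was quantified by liquid scintillation counting.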"}, "AKT activation": {"system": "AKT activation", "assay": "AKT activation by immunoblotting", "format": "cell-based", "details": "50 μM", "procedure,_shortened": "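Immunoblot for Ser473-phospho-AKT. Cells were serum-starved overnight and exposed to 100 μM test compound for 1 hr. In TNFα arms, cells were pretreated with compound (100 μM in A549, 50 μM in PC3) for 1 hr and then given TNFα 10 ng/ml for 30 min. Some cells were transfected with RXRα, RARγ or control siRNA for 48 hr beforehand. Compound was dissolved in DMSO.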"}, "[1]": {"system": "HeLa/RXRα/1–134 and RXRα/Δ80 cells", "assay": "Colony formation", "format": "cell-based", "details": "25 μM", "procedure,_shortened": "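Clonogenic survival of HeLa stably expressing RXRα/1–134, and of SW480 or HCT116 stably expressing GFP-RXRα/Δ80. Cells were grown in 6-well plates for 5 days, then exposed to 25 μM test compound in 0.5% serum medium for 3 days. Colonies were fixed with 4% paraformaldehyde and stained with 0.1% crystal violet.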"}, "COX-1 and COX-2": {"system": "COX-1 and COX-2", "assay": "COX Fluorescent Activity Assay", "format": "biochemical"}, "[2]": {"system": "prostaglandin E2 (PGE2) production, A549 cells", "assay": "Prostaglandin E2 production", "format": "cell-based", "procedure,_shortened": "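A549 cells were stimulated with TNFα 10 ng/ml for 24 hr, then exposed to test compound for 30 min. PGE2 was measured by enzyme immunoassay kit and expressed as the ratio of PGE2 with compound to PGE2 with vehicle.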"}, "RXRα/Δ80 tumor": {"system": "RXRα/Δ80 tumor", "assay": "RXRα/Δ80 tumor growth in nude mice", "format": "in vivo, Nude mice (BALB/c)", "details": "60 mg/kg intraperitoneally, two weeks"}, "[3]": {"system": "cancer cell lines (HepG2, ZR-75-1)", "assay": "PARP cleavage and caspase-8 activation by immunoblotting", "format": "cell-based", "procedure,_shortened": "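Immunoblot for PARP cleavage and cleaved caspase-8 (p43/p41). ZR-75-1 cells were exposed to TNFα and/or test compound (50 or 75 μM) for 6 hr. HepG2 cells in 1% FBS medium received TNFα 10 ng/ml and/or 75 μM compound for 4 hr. Some cells were pretreated with 1 μM SR11237 for 1 hr.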"}, "tRXRα/p85α interaction": {"target": "T2, tRXRα/p85α interaction (Homo sapiens, UniProt P19793)", "T2 sequence (P19793 81-462 limits assumed)": "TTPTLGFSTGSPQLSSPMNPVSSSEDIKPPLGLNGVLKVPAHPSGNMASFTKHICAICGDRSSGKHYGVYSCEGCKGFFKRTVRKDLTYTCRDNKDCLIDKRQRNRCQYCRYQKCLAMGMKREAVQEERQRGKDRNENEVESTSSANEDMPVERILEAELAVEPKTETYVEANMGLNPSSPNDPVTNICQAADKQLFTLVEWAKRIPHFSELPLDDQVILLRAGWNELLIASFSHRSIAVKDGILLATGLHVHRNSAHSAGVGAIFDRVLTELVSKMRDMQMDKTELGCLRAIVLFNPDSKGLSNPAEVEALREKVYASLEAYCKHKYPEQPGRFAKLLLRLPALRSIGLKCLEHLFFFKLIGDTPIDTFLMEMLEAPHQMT", "assay": "tRXRα/p85α interaction by co-immunoprecipitation", "format": "cell-based", "details": "A549 cells, 50 μM, absence or presence of TNFα", "procedure,_shortened": "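Two co-immunoprecipitation set-ups in A549 cells. (a) Endogenous protein: cells received TNFα 10 ng/ml and/or 100 μM test compound for 30 min, then were immunoprecipitated with the C-terminal ΔN197 RXRα antibody and blotted for p85α. (b) Transfected Flag-p85α and Myc-RXRα/Δ80: cells were pretreated with 50 μM compound for 1 hr, then given TNFα for 30 min, and immunoprecipitated with anti-Flag.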"}, "COX": {"system": "COX", "details": "ref Haanen, 2001; cited from earlier work"}}, "data": [{"molecule": "CC1=C(CC(=O)O)c2cc(F)ccc2/C1=C\\c1ccc(C(C)C)cc1", "note": "[K-80003]", "values": [{"measurement": "RXRα-binding activity", "setting": "RXRα LBD", "value": "most potent"}, {"measurement": "Inhibition of RA- and TNFα-induced AKT activation, compared with Sulindac", "setting": "AKT activation", "value": "much more effective than Sulindac"}, {"measurement": "Colony formation", "setting": "[1]", "value": "almost completely suppressed"}, {"measurement": "Inhibition of COX activities", "setting": "COX-1 and COX-2", "value": "no detectable inhibition"}, {"measurement": "Inhibition of constitutive and TNFα or IL-1β-induced PGE2 production", "setting": "[2]", "value": "failed to inhibit"}, {"measurement": "Inhibition of RXRα/Δ80 tumor growth, compared with Sulindac", "setting": "RXRα/Δ80 tumor", "value": "much more potent inhibitory effect than Sulindac"}, {"measurement": "PARP cleavage with TNFα, compared with Sulindac", "setting": "[3]; ZR-75-1 cells, K-80003 50 μM, Sulindac 75 μM, 6 hr", "value": "more effective than Sulindac"}, {"measurement": "PARP cleavage and caspase-8 activation, with TNFα", "setting": "[3]; various cancer cell lines", "value": "synergistically induced PARP cleavage and caspase-8 activation"}, {"measurement": "Interaction of RXRα/Δ80 with p85α, compared with Sulindac", "setting": "tRXRα/p85α interaction", "value": "more potently inhibited"}]}, {"molecule": "CC1=C(CC(=O)O)c2cc(F)ccc2/C1=C\\c1ccc(S(C)(=O)=O)cc1", "note": "[sulindac sulfone]", "values": [{"measurement": "COX-inhibiting activity", "setting": "COX", "value": "no COX-inhibiting activity"}]}, {"molecule": "CC1=C(CC(=O)O)c2cc(F)ccc2/C1=C/c1ccc([S+](C)[O-])cc1", "note": "(centres unmarked) [sulindac sulfoxide]", "values": [{"measurement": "COX-inhibiting activity", "setting": "COX", "value": "no COX-inhibiting activity"}]}]}
